Reference: ChEMBL document CHEMBL1142708, “Synthesis, characterization, and comparative in vitro cytotoxicity studies of platinum(II), palladium(II), and gold(III) methylsarcosinedithiocarbamate complexes” (J Med Chem, 2005)

What was measured:
HeLa = assay: Concentration of the compound required to inhibit cell growth by 50% towards human HeLa tumor cell lines by the trypan blue dye exclusion test after 72 h; assay type: functional, cell-based
Summary of the method: (§1)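 Cells were seeded in IMDM with 10% heat-inactivated FCS, penicillin/streptomycin and L-glutamine at 37 °C under 5% CO2, at 5.0 × 10^4 cells·mL-1 for HeLa and 2.0 × 10^5 cells·mL-1 for HL60. Compounds were taken from DMSO stocks into IMDM (final DMSO 0.1%). After 72 h, cells were stained for 2 min with 0.25% trypan blue plus 5% FCS, and viable cells were counted by phase-contrast microscopy. IC50 was taken as 50% growth inhibition versus control.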

HL-60 = assay: Concentration of the compound required to inhibit cell growth by 50% towards human HL60 tumor cell lines by the trypan blue dye exclusion test after 72 h; assay type: functional, cell-based; summary of the method: as §1

Substance | IC50 (HeLa) | IC50 (HL-60)
[Pt(MSDTM)Br2] | > 15 µM | > 15 µM
[Pd(MSDTM)Br2] | > 15 µM | > 15 µM
[Pt(MSDT)Cl]n | > 15 µM | > 15 µM
[Pt(MSDT)Br]n | > 15 µM | > 15 µM

Now those with a lower IC50 (HeLa), led by results:

IC50 (HeLa) | IC50 (HL-60) | Substance
6 µM | 3.8 µM | [Pd(MSDT)Cl]n
5 µM | 3.7 µM | [Pd(MSDT)Br]n
1.8 µM | 0.8 µM | [Au(MSDT)Br2]
1.7 µM | 0.9 µM | [Au(MSDT)Cl2]
1.2 µM | 1.7 µM | CISPLATIN
